Data set [1] is described as follows: Selectivity index, ratio of LD50 for human A549 cells to MIC80 for Cryptococcus neoformans H99. It is filed as toxicity. As to conditions: read-out: Selectivity Index. The essentials:
(§1)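 SI = LD₅₀/MIC₈₀. Cytotoxicity: A549 or HepG2 cells (DMEM, 10% FBS, passage 7, 10⁵ cells/well) adhered 14 h, then exposed to 0.03–128 μg/mL for 24 or 48 h at 37°C, 5% CO₂; MTT 4 h, formazan dissolved in DMSO, read at 570 nm. MIC₈₀ against C. neoformans from broth microdilution in HEPES-buffered YNB, pH 7.0.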

The next data set concerns A549. As to the kind of experiment: Cytotoxicity against human A549 cells after 24 to 48 hrs by MTT assay. As to conditions: read-out: LD50 (the source's name). It is filed as functional. The essentials:
(§2)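 A549 and HepG2 kept in DMEM with 10% FBS and 1% pen-strep. At passage 7, seeded at 10⁵ cells/well and allowed to adhere 14 h. Compound added at 0.03–128 μg/mL, untreated wells as controls. Incubation 37°C, 5% CO₂ for 24 or 48 h. MTT (5 mg/mL in PBS) added for 4 h, formazan dissolved in DMSO, OD570.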

Data set [2] can be described thus: Selectivity index, ratio of LD50 for human HepG2 cells to MIC80 for Cryptococcus neoformans H99. It counts as toxicity. As to conditions: read-out: Selectivity Index. In short, it runs like this: as §1
The test system of the next data set is HepG2. As to the kind of experiment: Cytotoxicity against human HepG2 cells after 24 to 48 hrs by MTT assay. As to conditions: read-out: LD50 (the source's name). It counts as functional. The essentials: as §2
For data set [3], the system named is Cryptococcus neoformans. As to the kind of experiment: Antifungal activity against Cryptococcus neoformans H99 measured after 24 to 72 hrs. It is filed as functional. The settings on record: var grubii H99. The essentials:
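Modified CLSI broth microdilution with inoculum per M27A3. Compounds were serially diluted 32 to 0.03 μg/mL. Media: C. neoformans in HEPES-buffered YNB without amino acids (pH 7.0, 2% glucose); Candida strains in YNB without ammonium sulfate or amino acids plus 1% asparagine (pH 7.0, 2% glucose); A. fumigatus in RPMI (pH 7.0, 2% glucose).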

Data set [4] relates to Cryptococcus neoformans. The data set is described as follows: Fungicidal activity against Cryptococcus neoformans H99 measured after 12 hrs by time-kill assay. It counts as functional, var grubii H99. The essentials:
(§3)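 Overnight C. neoformans washed in PBS and resuspended in HEPES-buffered YNB, pH 7.4. 2 × 10⁴ cells exposed to a range of drug concentrations in 10 mL with 0.5% DMSO final, at 37°C, 5% CO₂, shaking at 200 rpm. Aliquots sampled over 96 h, diluted and plated on YPD; CFU counted after 48 h at 30°C.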

Data set [5] deals with Cryptococcus neoformans. The data set is described as follows: Fungicidal activity against Cryptococcus neoformans H99 measured after 96 hrs by time-kill assay. It counts as functional, var grubii H99. The essentials:
as §3

Data set [6] deals with Cryptococcus neoformans. The data set is described as follows: Fungicidal activity against Cryptococcus neoformans H99 measured after 6 hrs by time-kill assay. It counts as functional, var grubii H99. In short, it runs like this:
as §3

Data set [7] deals with Cryptococcus neoformans. As to the kind of experiment: Fungistatic activity against Cryptococcus neoformans H99 by time-kill assay. The settings on record: var grubii H99. It is filed as functional, organism-based. The essentials: as §3

In brackets after ≈: the same amount, converted by molar mass. Activity calls are given as the source filed them. No cut-off for these calls is given here.

Take `O=C(N/N=C/c1cc(Cl)ccc1O)c1cc(Br)cc(Br)c1`: the selectivity ratio in data set [1] and in data set [2] was 133 each time. Further, the CC50 with A549 and in the data set with HepG2 was 16 µg/mL (≈ 37 µM) throughout. Moreover, the MIC80 against Cryptococcus neoformans [3] came out at 0.12 µg/mL (≈ 0.277 µM). In the data set on Cryptococcus neoformans [4], this compound returned an MFC100 of 1 µg/mL (≈ 2.31 µM).

`O=C(N/N=C/c1cc(Br)ccc1O)c1ccc(OC(F)(F)F)cc1`: the selectivity ratio in data set [1] amounted to 66.6; in [2] it was 267. Also, the CC50 was found to be 4 µg/mL (≈ 9.92 µM) in the data set with A549 and 16 µg/mL (≈ 39.7 µM) in the data set with HepG2. Also, the MIC80 with Cryptococcus neoformans [3] was found to be 0.06 µg/mL (≈ 0.149 µM). The compound also had an MFC100 with Cryptococcus neoformans [4] of 1 µg/mL (≈ 2.48 µM).

As for `O=C(N/N=C/c1ccc(Br)cc1O)c1ccc(Br)cc1`, the selectivity ratio in data set [1] is 267; in data set [2], 533. The CC50 in the data set with A549 was determined as 16 µg/mL (≈ 40.2 µM); in the data set on HepG2, 32 µg/mL (≈ 80.4 µM). This compound also gave an MFC100 against Cryptococcus neoformans [5] of 0.25 µg/mL (≈ 0.628 µM). The MIC80 against Cryptococcus neoformans [3] stood at 0.06 µg/mL (≈ 0.151 µM).

As for `O=C(N/N=C/c1cc(Cl)cc(Cl)c1O)c1ccc(Br)cc1Br`, the selectivity ratio in data set [1] was found to be 128; in data set [2] it was 64. Also, the CC50 in the data set with A549 is 128 µg/mL (≈ 274 µM); in the data set on HepG2, 64 µg/mL (≈ 137 µM). In the data set on Cryptococcus neoformans [3], the MIC80 was determined as 1 µg/mL (≈ 2.14 µM). Besides, the MFC100 in the data set on Cryptococcus neoformans [6] amounted to 0.5 µg/mL (≈ 1.07 µM).

Turning to `O=C(N/N=C/c1cc(F)ccc1O)c1ccc(Br)cc1Br`, the selectivity ratio in data set [1] and in [2] was 16 in each case. Further, the CC50 with A549 and in the data set on HepG2 was 16 µg/mL (≈ 38.5 µM) each time. For the same compound, the MFC100 with Cryptococcus neoformans [5] came out at 2 µg/mL (≈ 4.81 µM). The MIC80 in the data set on Cryptococcus neoformans [3] was determined as 1 µg/mL (≈ 2.4 µM).

Take `O=C(N/N=C/c1cc(Br)cc(Br)c1O)c1ccc(C(F)(F)F)cc1`: the selectivity ratio in data set [1] was determined as 33.3. In addition, the CC50 in the data set on A549 was found to be 4 µg/mL (≈ 8.58 µM); with HepG2 it was 8 µg/mL (≈ 17.2 µM). In the data set on Cryptococcus neoformans [3], this compound registered an MIC80 of 0.12 µg/mL (≈ 0.257 µM). This compound also registered an MFC100 against Cryptococcus neoformans [4] of 1 µg/mL (≈ 2.15 µM).

On to `O=C(N/N=C/c1ccc(Br)cc1O)c1cc(Br)ccc1Br`, for which the selectivity ratio in [1] came out at 267; in data set [2], 133. The CC50 in the data set on A549 was determined as 32 µg/mL (≈ 67.1 µM); with HepG2, 16 µg/mL (≈ 33.5 µM). Besides, in the data set with Cryptococcus neoformans [3], the MIC80 was determined as 0.12 µg/mL (≈ 0.252 µM). The MFC100 in the data set with Cryptococcus neoformans [6] stood at 0.25 µg/mL (≈ 0.524 µM).

Turning to `O=C(N/N=C/c1cccc(Cl)c1O)c1cccc(C(F)(F)F)c1`, the selectivity ratio in data set [1] and in data set [2] was 32 in each case. Further, the CC50 with A549 and in the data set with HepG2 was 32 µg/mL (≈ 93.4 µM) each time. Further, the MFC100 against Cryptococcus neoformans [5] is 2 µg/mL (≈ 5.84 µM). The compound also yielded an MIC80 against Cryptococcus neoformans [3] of 1 µg/mL (≈ 2.92 µM).

As for `CN(C)c1ccc(C(=O)N/N=C/c2cc(Br)cc(Br)c2O)cc1`, the outcome in the data set on Cryptococcus neoformans [7] was Active. Also, the selectivity ratio in [1] and in data set [2] was 32 each time. Moreover, the CC50 in the data set on A549 and in the data set on HepG2 was 16 µg/mL (≈ 36.3 µM) in each case. The compound further returned an MIC80 in the data set with Cryptococcus neoformans [3] of 0.5 µg/mL (≈ 1.13 µM).

With `O=C(N/N=C/c1cccc(Br)c1O)c1cccc(F)c1`, the selectivity ratio in [1] and in data set [2] was 16 in each case. Also, the CC50 in the data set on A549 and in the data set on HepG2 was 16 µg/mL (≈ 47.5 µM) each time. The compound further returned an MIC80 with Cryptococcus neoformans [3] of 1 µg/mL (≈ 2.97 µM). The MFC100 against Cryptococcus neoformans [4] worked out at 2 µg/mL (≈ 5.93 µM).

Consider `O=C(N/N=C/c1cc(Br)cc(Br)c1O)c1cccc(OC(F)F)c1`, for which the selectivity ratio in data set [1] and in [2] was 133 in each case. For the same compound, the CC50 in the data set on A549 and in the data set with HepG2 was 16 µg/mL (≈ 34.5 µM) each time. This compound also gave an MFC100 in the data set on Cryptococcus neoformans [5] of 0.25 µg/mL (≈ 0.539 µM). For the same compound, the MIC80 in the data set on Cryptococcus neoformans [3] is 0.12 µg/mL (≈ 0.259 µM).

On to `O=C(N/N=C/c1cc(Br)cc(Br)c1O)c1ccc(OC(F)F)cc1`, for which the selectivity ratio in data set [1] and in data set [2] was 133 throughout. Also, the CC50 in the data set with A549 and in the data set with HepG2 was 16 µg/mL (≈ 34.5 µM) each time. Also, the MIC80 with Cryptococcus neoformans [3] is 0.12 µg/mL (≈ 0.259 µM). The compound also came in with an MFC100 with Cryptococcus neoformans [6] of 1 µg/mL (≈ 2.15 µM).

With `O=C(N/N=C/c1cc(F)ccc1O)c1ccc(Br)cc1`, the selectivity ratio in data set [1] turned out to be 8; in data set [2], 16. Also, the results for the CC50 with A549 and with HepG2 were 8 µg/mL (≈ 23.7 µM) and 16 µg/mL (≈ 47.5 µM), respectively. The compound also came in with an MFC100 in the data set with Cryptococcus neoformans [5] of 4 µg/mL (≈ 11.9 µM). The compound further showed an MIC80 against Cryptococcus neoformans [3] of 1 µg/mL (≈ 2.97 µM).

For `O=C(N/N=C/c1cc(Cl)ccc1O)c1ccc(Br)cc1Br`, the selectivity ratio in [1] and in data set [2] was 256 throughout. For the same compound, the CC50 in the data set with A549 and in the data set with HepG2 was 64 µg/mL (≈ 148 µM) each time. Moreover, the MIC80 against Cryptococcus neoformans [3] was found to be 0.25 µg/mL (≈ 0.578 µM). The compound further came in with an MFC100 in the data set with Cryptococcus neoformans [4] of 1 µg/mL (≈ 2.31 µM).

The record behind these values is ChEMBL document CHEMBL4334465, “SAR Studies on Aromatic Acylhydrazone-Based Inhibitors of Fungal Sphingolipid Synthesis as Next-Generation Antifungal Agents” (J Med Chem, 2019).
